In PMC9322450 (Angewandte Chemie (International ed. in English), 2022):

Columns and labels:
[1] = assay type: in vitro ADME, mouse
Outline: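 Mouse epidermis punches (C57BL/6-type, ≈6 mm diameter, 1 mm thick) incubated with test compound at 4.85 μM in PBS for 24 h. Supernatant sampled over time, diluted 100-fold, added to a group-I S. aureus agr YFP reporter strain making native AIP. Fluorescence normalized to vehicle (100%) and media (0%) controls, n=3 independent experiments; remaining active compound estimated from an earlier dose-response curve.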

[2] = test system: S. aureus; test: murine open-wound model of S. aureus infection; assay type: in vivo, mouse; conditions: even at relatively high concentrations (e.g. 10 μM)

Substance: AIP-III D4A
- loss of active compound ([1]; after 24 h with mouse tissue in PBS, start 4.85 μM): ~ 95%
- loss of inhibitory activity in the absence of mouse tissue ([1]; control without tissue, 24 hr): no loss of inhibitory activity
- loss of activity with heat-treated tissue ([1]; tissue sample heat treated at 80 °C for 15 min before addition of compound): loss of activity could be prevented
- benefit on wound healing [2]: only a limited benefit on wound healing
